Experimental data published in PubChem BioAssay.
Records with an inconclusive call do not appear.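 Rule for the calls, unless noted: active = viability increase at or above a cutoff of the median across tested compounds plus 3 SD (cut at about 8.5% in these data, passing the limit was not always enough); inconclusive = some gains above the cutoff, reason not given; inactive = the rest.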

What was measured:
[1] = OD615 S. cerevisiae growth inhibition, permissive medium, pilot counter-assay, permissive growth control for S. cerevisiae lifespan shortening project (AID 705;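 active = growth inhibition above 25% in both replicates, a cutoff set 3 SD above the mean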); conditions: OD615, 24 h, at 10 µM, stronger effect = higher value
How it was run: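 assay system = Saccharomyces cerevisiae strain carrying genetically modified DeaD replicative-lifespan system | technique = absorbance (optical density) at 615 nm | buffer or medium = permissive raffinose/galactose medium | timing = cells pre-grown 4 h, then 24 h compound exposure, 30 °C humidified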

[2] = Restrictive medium S. cerevisiae growth inhibition, OD615, pilot screen of yeast lifespan reduction project, restrictive growth control (AID 706;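 active = growth inhibition above a set limit, 3 SD over mean compound inhibition, in both replicates, cut at about 43% in these data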;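 note: modified DeaD lifespan yeast strain shifted to restrictive glucose medium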); conditions: OD615, 48 h, at 10 µM, stronger effect = higher value
How it was run: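 System: modified S. cerevisiae. Buffer or medium: CSMM-D glucose medium. Incubation: 4 h pre-growth plus 48 h compound exposure, 30 °C. Detection: absorbance (optical density) measured at 615 nm.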

[3] = viability gain of MRP-1-high H69AR cells under doxorubicin, pilot screen, MRP-1 activator project, CellTiter-Glo, duplicate (AID 807); conditions: H69AR viability with doxorubicin, CellTiter-Glo luminescence; at 10 µM; stronger effect = higher value;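 note: compound pretreatment 18-22 h then 72 h combined with doxorubicin; 0% = doxorubicin alone and 100% = vehicle without doxorubicin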
[4] = growth suppression of beta-catenin knockout HCT116, pilot screen, human colon tumor cells (AID 823;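 active = cell viability at or below a set limit in both duplicate runs, the limit being the all-compound median minus 4 SD, cut at about 23% in these data, passing the limit was not always enough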;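 note: 0% = wells killed by 20 µM Hyamine and 100% = untreated DMSO cell wells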); conditions: CellTiter-Glo, 60 h, at 10 µM, stronger effect = lower value
[5] = growth suppression of PTEN-deleted HCT116, pilot screen, cell-based, HCT116 clonal line, CellTiter-Glo (AID 824;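 active = viability at or below 27.92% in each of two runs, the all-compound median minus 4 SD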;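 note: 0% = 20 µM Hyamine control and 100% = vehicle cell control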); conditions: 60 h, at 10 µM, stronger effect = lower value
[6] = inhibitors of the yeast RAM network, pilot screen, dse1pr::URA3 reporter, 5-FOA selection (AID 869;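 active = inhibition over a set limit, the all-compound mean plus 3 SD, in both replicate runs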;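 note: 0% = DMSO wells with no growth and 100% = 10 µM 1-NA-PP1 with full growth; RAM network block rescues cells from 5-FOA so hits raise OD615 growth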); conditions: S. cerevisiae dse1pr::URA3 5-FOA growth, OD615, 2 d; at 10 µM; stronger effect = higher value; strain carries analog-sensitive mutant Cbk1 kinase
[7] = RAM signaling pathway blockade in yeast – S. cerevisiae, Pdr1DBD-CYC8 efflux-inhibited sensitized strain, primary screen (AID 1298;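 active = RAM network inhibition above 8.4% in each of two replicates, 3 SD over the compound average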;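 note: 0% = DMSO untreated cells without growth and 100% = 10 µM 1-NA-PP1 full growth; higher means more yeast growth rescued from 5-FOA killing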); conditions: S. cerevisiae cbk1-as DSE1-URA3 strain, 5-FOA growth OD615, 2 d; at 50 µM; stronger effect = higher value

CN1CCc2c(sc3c2C(=O)NC(c2ccc(-c4cccc(Cl)c4)o2)N3)C1 (configuration not stated)
inactive: growth inhibition [1] 5% | growth inhibition [2] 3.19% | viability increase [3] -1.49% | viability [4] 97.6% | viability [5] 87.7% | inhibition [6] 1.89% | RAM network inhibition [7] 2.2%

COc1ccccc1NC(=O)C1CCCN(S(=O)(=O)c2cnc[nH]2)C1 (configuration not stated)
inactive: growth inhibition [1] 1.64% | growth inhibition [2] -3.54% | viability increase [3] -0.26% | viability [4] 97% | viability [5] 95.5% | inhibition [6] 0.53% | RAM network inhibition [7] 0.84%

Cc1ccn2cc(-c3ccc(S(=O)(=O)N4CCOCC4)cc3)nc2c1
inactive: growth inhibition [1] -2.96% | growth inhibition [2] 6.53% | viability increase [3] 2.12% | viability [4] 106% | viability [5] 102% | inhibition [6] 1.6% | RAM network inhibition [7] 1.79%

Cc1nc(=O)c(-c2ccccc2)c(C)n1CC1CCCO1 (configuration not stated)
inactive: growth inhibition [1] -7.12% | growth inhibition [2] -9.15% | viability increase [3] -2.44% | viability [4] 99.8% | viability [5] 96.4% | inhibition [6] 1.38% | RAM network inhibition [7] 0.16%

Cc1ccc(OCCSc2cc(C)nc(N)n2)cc1
inactive: growth inhibition [1] -3.51% | growth inhibition [2] -3.22% | viability increase [3] 0.4% | viability [4] 95.6% | viability [5] 96% | inhibition [6] 1.12% | RAM network inhibition [7] 0.05%

Cc1cc(C)nc(NS(=O)(=O)c2ccc(Br)s2)c1
inactive: growth inhibition [1] -1.63% | growth inhibition [2] -7.46% | viability increase [3] -0.89% | viability [4] 95.9% | viability [5] 93.5% | inhibition [6] 0.28% | RAM network inhibition [7] 9.36%

O=C(Nc1nc(-c2ccco2)c(-c2ccco2)s1)C1CC(=O)N(c2ccc3c(c2)OCCO3)C1 (configuration not stated)
inactive: growth inhibition [1] -14.8% | growth inhibition [2] -20.3% | viability increase [3] -3.72% | viability [4] 76.5% | viability [5] 78.8% | inhibition [6] 2.66% | RAM network inhibition [7] 4.02%

Cc1ccc(C2CC(c3cccc(C)c3)n3ncnc3N2)cc1 (configuration not stated)
inactive: growth inhibition [1] 3.83% | growth inhibition [2] 15.5% | viability increase [3] -0.97% | viability [4] 85.7% | viability [5] 86.1% | inhibition [6] 0.45% | RAM network inhibition [7] 4.74%

O=C(Nc1ccc(Cl)c(Cl)c1)c1ccncc1
inactive: growth inhibition [1] -19.8% | growth inhibition [2] -34.8% | viability increase [3] -1.27% | viability [4] 101% | viability [5] 90.6% | inhibition [6] 0.83% | RAM network inhibition [7] 2.47%

COc1ccc(C2N(c3cc(Cl)ccc3OC)C(=O)C3CCCN32)cc1 (configuration not stated)
inactive: growth inhibition [1] 2.4% | growth inhibition [2] -1.37% | viability increase [3] -1.89% | viability [4] 106% | viability [5] 96.9% | inhibition [6] 1.01% | RAM network inhibition [7] -0.42%

Cc1ccc2c(c1)c(C)c(C)n2CC(O)CN1CCCCC1C (configuration not stated)
inactive: growth inhibition [1] -9.72% | growth inhibition [2] -9.14% | viability increase [3] -4.02% | viability [4] 72.2% | viability [5] 79.6% | inhibition [6] 0.91% | RAM network inhibition [7] 2.28%

O=C(NCc1ccccn1)C1CCC(=O)N1C1CCCC1 (configuration not stated)
inactive: growth inhibition [1] -0.9% | growth inhibition [2] 3.94% | viability increase [3] -0.45% | viability [4] 98.2% | viability [5] 98% | inhibition [6] 1.67% | RAM network inhibition [7] 4.67%

CC(C)(C)NC(=O)c1cnn2c1NC(c1ccc(F)cc1)CC2C(F)(F)F (configuration not stated)
inactive: growth inhibition [1] -14.6% | growth inhibition [2] -18.1% | viability increase [3] -0.08% | viability [4] 89.5% | viability [5] 87.1% | inhibition [6] 3.81% | RAM network inhibition [7] 6.9%

COc1ccccc1-n1c(=O)[nH]c2c(C(N)=O)nc(C3CCCCC3)nc21
inactive: growth inhibition [1] -7.19% | growth inhibition [2] -5.21% | viability increase [3] -3.33% | viability [4] 94.7% | viability [5] 77.5% | inhibition [6] 1.55% | RAM network inhibition [7] 2.69%

Cc1onc(-c2ccccc2Cl)c1C(=O)Nc1nnc(C(C)C)s1
inactive: growth inhibition [1] 1.52% | growth inhibition [2] 4.5% | viability increase [3] -1.44% | viability [4] 93.4% | viability [5] 95.7% | inhibition [6] -0.23% | RAM network inhibition [7] 4.37%

O=C(O)c1ccc(NS(=O)(=O)c2cc(Cl)ccc2Cl)cc1
inactive: growth inhibition [1] -13.7% | growth inhibition [2] -25.1% | viability increase [3] -2.13% | viability [4] 97.8% | viability [5] 95.3% | inhibition [6] 1.72% | RAM network inhibition [7] 4.43%

CC1Cc2ccccc2C(=O)N1 (configuration not stated)
inactive: growth inhibition [1] 0.58% | growth inhibition [2] 11.4% | viability increase [3] 0.15% | viability [4] 106% | viability [5] 99% | inhibition [6] 0.36% | RAM network inhibition [7] 3.5%

CC(C)=C(NC(=O)c1ccccc1)C(=O)NCCCC(=O)O
inactive: growth inhibition [1] -7.54% | growth inhibition [2] -18.8% | viability increase [3] -0.03% | viability [4] 100% | viability [5] 103% | inhibition [6] 1.5% | RAM network inhibition [7] 2.34%

Cc1nc2ccc(S(=O)(=O)NC(C(=O)N3CCC(C)CC3)C(C)C)cc2s1 (configuration not stated)
inactive: growth inhibition [1] -13.4% | growth inhibition [2] -2.64% | viability increase [3] -2.02% | viability [4] 93.9% | viability [5] 89% | inhibition [6] 2.38% | RAM network inhibition [7] 2.55%

COC(=O)Cn1c(CN2CCc3ccccc3C2)nc2c1c(=O)n(C)c(=O)n2C
inactive: growth inhibition [1] -4.78% | growth inhibition [2] 0.56% | viability increase [3] -1.18% | viability [4] 95.6% | viability [5] 96.2% | inhibition [6] 1.31% | RAM network inhibition [7] 8.74%

O=C1CC(c2cccnc2)c2cc3c(cc2N1)OCCO3 (configuration not stated)
inactive: growth inhibition [1] 2.41% | growth inhibition [2] -0.935% | viability increase [3] -2.86% | viability [4] 91.5% | viability [5] 91.9% | inhibition [6] 2.35% | RAM network inhibition [7] 2.43%

CC1CCN(C(C(=O)Nc2ccc3c(c2)OCO3)c2ccccc2)CC1 (configuration not stated)
inactive: growth inhibition [1] 3.37% | growth inhibition [2] 10.4% | viability increase [3] -2.94% | viability [4] 83.8% | viability [5] 78.7% | inhibition [6] 2.49% | RAM network inhibition [7] 4.49%

COC(=O)c1c(NC(=O)c2nc3ccccc3s2)sc2c1CCN(C(C)=O)C2
inactive: growth inhibition [1] 7.87% | growth inhibition [2] 1.73% | viability increase [3] -6.02% | viability [4] 71.7% | viability [5] 68% | inhibition [6] 4% | RAM network inhibition [7] 5.96%

c1cn2c(NC3CCCC3)c(-c3ccc(N4CCOCC4)cc3)nc2cn1
inactive: growth inhibition [1] -2.94% | growth inhibition [2] 7.59% | viability increase [3] -4.3% | viability [4] 88.8% | viability [5] 77.8% | inhibition [6] 1.78% | RAM network inhibition [7] 3.25%

O=P(O)(CN1CCCCC1)C1CCCCC1O (configuration not stated)
inactive: growth inhibition [1] -11.2% | growth inhibition [2] -3.29% | viability increase [3] -1.71% | viability [4] 105% | viability [5] 104% | inhibition [6] 0.06% | RAM network inhibition [7] 1.57%

CCN(CCNC(=O)Cn1c(=O)sc2ccccc21)c1ccccc1
inactive: growth inhibition [1] -10.6% | growth inhibition [2] 2.42% | viability increase [3] -3.76% | viability [4] 92.2% | viability [5] 84.9% | inhibition [6] 1.57% | RAM network inhibition [7] 2.04%

O=C(O)C1C2C=CC3(CN(C/C=C/c4ccccc4)C(=O)C13)O2 (configuration not stated)
inactive: growth inhibition [1] -17.1% | growth inhibition [2] -3.43% | viability increase [3] -2.86% | viability [4] 94% | viability [5] 100% | inhibition [6] 1.28% | RAM network inhibition [7] 3.71%

O=P(c1ccccc1)(c1ccccc1)C1CCCO1 (configuration not stated)
inactive: growth inhibition [1] -10.8% | growth inhibition [2] 8.75% | viability increase [3] 1.36% | viability [4] 97.7% | viability [5] 91.7% | inhibition [6] 2.44% | RAM network inhibition [7] 0.92%

Cc1oc(-c2ccc(Cl)cc2)nc1CS(=O)CC(=O)NCCN1CCCC1 (configuration not stated)
inactive: growth inhibition [1] -4.58% | growth inhibition [2] -1.17% | viability increase [3] -1.14% | viability [4] 91.1% | viability [5] 91.4% | inhibition [6] 1.06% | RAM network inhibition [7] 8.14%

Cn1cc(S(=O)(=O)Nc2ccc(F)cc2F)c(=O)n(C)c1=O
inactive: growth inhibition [1] -11.6% | growth inhibition [2] 0.815% | viability increase [3] 0.9% | viability [4] 98.8% | viability [5] 95% | inhibition [6] 1.39% | RAM network inhibition [7] 1.28%

CCOC(=O)C(C(=O)Nc1ccccc1)C1CCCCC1 (configuration not stated)
inactive: growth inhibition [1] -7.22% | growth inhibition [2] 1.79% | viability increase [3] -5.02% | viability [4] 86.1% | viability [5] 86.7% | inhibition [6] -0.18% | RAM network inhibition [7] 3.67%

Cc1ccc(O)c(N=CC2=C(O)c3ccccc3C2=O)c1
inactive: growth inhibition [1] -0.76% | growth inhibition [2] 5.53% | viability increase [3] -3.88% | viability [4] 61.6% | viability [5] 64.2% | inhibition [6] 1.85% | RAM network inhibition [7] 1.92%

CN(CCCNC(=O)C1CCC(=O)N1Cc1ccc(F)cc1)c1ccccc1 (configuration not stated)
inactive: growth inhibition [1] 4.99% | growth inhibition [2] -8.76% | viability increase [3] -1.51% | viability [4] 95.5% | viability [5] 90.5% | inhibition [6] 0.54% | RAM network inhibition [7] 0.72%

CCN(c1cccc(C)c1)S(=O)(=O)c1cccc2nsnc12
inactive: growth inhibition [1] -12.6% | growth inhibition [2] -20.3% | viability increase [3] -3.59% | viability [4] 77.1% | viability [5] 88.8% | inhibition [6] 1.4% | RAM network inhibition [7] 4.75%

CC1CCN(C(=O)CSc2nnc(Cn3c(=O)sc4ccccc43)n2C)CC1
inactive: growth inhibition [1] -3.65% | growth inhibition [2] -5% | viability increase [3] -0.3% | viability [4] 121% | viability [5] 112% | inhibition [6] 0.075% | RAM network inhibition [7] 3.13%

Cc1ccc(CN2CCN(CC(=O)N3CCC(C(N)=O)CC3)C2=O)cc1
inactive: growth inhibition [1] 0.425% | growth inhibition [2] 1.62% | viability increase [3] -0.17% | viability [4] 105% | viability [5] 101% | inhibition [6] 2.1% | RAM network inhibition [7] 3.53%
